The source made the active and inactive calls. The calls are words filed in the database; no cut-off is given here.
Key:
[1] = tested on: Leptinotarsa decemlineata; assay: Antifeedant activity against Leptinotarsa decemlineata adults at 50 ug/cm'2 by no-choice test; format: functional
Spodoptera littoralis [2] = assay: Antifeedant activity against fifth instar Spodoptera littoralis L6 larvae assessed as food consumption at 20 ug/insect, po relative to control; format: functional
How it was run: (§1)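 Larval consumption and biomass gain were expressed as % of control. Significance versus control was tested at p < 0.05 with LSD. A second ANCOVA was run on biomass gain with food consumption as covariate to detect postingestive effects.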

Spodoptera littoralis [3] = assay: Antifeedant activity against fifth instar Spodoptera littoralis L6 larvae assessed as weight gain at 20 ug/insect, po relative to control; format: functional; how it was run: as §1
Myzus persicae = assay: Antifeedant activity against Myzus persicae apterous adults; format: functional, organism-based
How it was run: (§2)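 Choice feeding bioassay using adult beetles, newly emerged fifth-instar larvae or apterous adult aphids. Percent feeding inhibition (FI) and percent settling inhibition (SI) were calculated as previously described. Compounds giving FR/SI > 50% were taken into a dose-response test, with EC50 (dose giving 50% feeding reduction) obtained by linear regression of %FR or %SI on log dose.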

[4] = tested on: Leptinotarsa decemlineata; assay: Antifeedant activity against Leptinotarsa decemlineata adults by no-choice test; format: functional, organism-based
Spodoptera littoralis [5] = assay: Antifeedant activity against fifth instar Spodoptera littoralis L6 larvae; format: functional, organism-based; how it was run: as §2
[6] = tested on: Leptinotarsa decemlineata; assay: Antifeedant activity against Leptinotarsa decemlineata adults at 50 ug/cm'2 by choice test; format: functional; how it was run: as §2
[7] = tested on: Leptinotarsa decemlineata; assay: Antifeedant activity against Leptinotarsa decemlineata adults by choice test; format: functional, organism-based; how it was run: as §2
Fusarium verticillioides = assay: Antifungal activity against Fusarium moniliforme assessed as inhibition of mycelial growth at 0.5 mg/mL; format: functional; settings: read-out: GI
How it was run: (§3)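 Single-dose test at 0.5 mg/mL against the plant pathogens; activity estimated as percent mycelial growth inhibition.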

[8] = tested on: Leptinotarsa decemlineata; assay: Insecticidal activity against Leptinotarsa decemlineata adults assessed as mortality at 10 ug/insect dosed in to hemolymph injection after 72 hrs; format: functional
How it was run: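 Adult Colorado potato beetles, 20 per compound, each injected into the hemolymph with 10 µg of compound dissolved in DMSO. Mortality was scored for up to 3 days after injection. Percent mortality was analysed with contingency tables and corrected by Abbott's formula.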

Aspergillus niger = assay: Antifungal activity against Aspergillus niger assessed as inhibition of mycelial growth at 0.5 mg/mL; format: functional; settings: read-out: GI; how it was run: as §3
Spodoptera littoralis [9] = assay: Antifeedant activity against fifth instar Spodoptera littoralis L6 larvae at 100 ug/cm'2; format: functional; how it was run: as §2
Spodoptera littoralis [10] = assay: Antifeedant activity against fifth instar Spodoptera littoralis L6 larvae at 50 ug/cm'2; format: functional; how it was run: as §2

Row | Structure (SMILES) | Activity [1] | Activity (Spodoptera littoralis [2]) | Activity (Spodoptera littoralis [3]) | Activity (Myzus persicae) | EC50 [4] | EC50 (Spodoptera littoralis [5]) | Activity [6] | EC50 [7] | inhibition of growth at 500 µg/mL (Fusarium verticillioides) | Activity [8] | inhibition of growth at 500 µg/mL (Aspergillus niger) | Activity (Spodoptera littoralis [9]) | Activity (Spodoptera littoralis [10])
1 | COC(=O)c1ccc2c(c1)C[C@@]1(O2)[C@@H](C)CC[C@@H](O)C1(C)C [FILIFOLINOL] | 42.4% | 120.2% | 120.9% | inactive | > 50 ug.cm'-2 | > 100 ug.cm'-2 | 16.82% | > 50 ug.cm'-2 | 61% | 20% | 36% | 34.6% | –
2 | C[C@@H]1CC[C@@H]2C(C)(C)C[C@]3(C)CC=C[C@]123 [SILPHINENE] | – | – | – | – | 2.7 ug.cm'-2 | – | – | 0.27 ug.cm'-2 | – | 24% | – | – | –
3 | COc1ccc(C(=O)O)cc1C[C@@H]1C(C)(C)C(=O)C=C[C@@]1(C)O (relative stereo) | 56.1% | 113.1% | 126.2% | inactive | 50 ug.cm'-2 | > 100 ug.cm'-2 | 37% | > 50 ug.cm'-2 | – | 0% | – | – | 0%
4 | COC(=O)c1ccc(OC)c(C[C@@H]2C(C)(C)C(=O)C=C[C@@]2(C)O)c1 | 81.82% | 75.9% | 66.1% | inactive | 24.19 ug.cm'-2 | 17.4 ug.cm'-2 | 55.4% | 50 ug.cm'-2 | – | 0% | – | – | 71.8%
